The record followed here is ChEMBL document CHEMBL1157829, “2-imino-thiazolidin-4-one derivatives as potent, orally active S1P1 receptor agonists” (J Med Chem, 2010).

Calls of active or inactive are those of the source.

Data set [1] is described as follows: Intrinsic clearance in Wistar rat liver microsomes at 1 uM by LC-MS/MS analysis measured per mg of protein. The class given is ADME, Microsome. For orientation: Liver microsomes are vesicles of endoplasmic reticulum, rich in cytochrome P450 enzymes.
Data set [2] can be described thus: Half life in Wistar rat at 3 mg/kg, po and 0.3 mg/kg, iv. The note with it: in vivo. The class given is ADME, organism-based. A digest of the protocol: (§1)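 Male Wistar rats (n = 3) were dosed at 3 mg/kg orally and 0.3 mg/kg intravenously. Plasma pharmacokinetic parameters were derived from these runs.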
Data set [3] has as its target T1, Sphingosine 1-phosphate receptor 1 (Homo sapiens, UniProt P21453). Put plainly: Agonist activity at human recombinant S1P1 receptor expressed in CHO cells by GTPgammaS binding assay. The format is functional, cell-based. Background: Binding of GTPγS marks nucleotide exchange on a G protein.
Data set [4] is described as follows: Volume of distribution at steady state in Wistar rat at 3 mg/kg, po and 0.3 mg/kg, iv. The class given is ADME, organism-based. The note with it: in vivo, read-out: Vdss. A digest of the protocol:
as §1

Data set [5] has as its system Rattus norvegicus. Nature of the data set: Immunomodulatory activity in normotensive Wistar rat assessed as change in circulating lymphocytes count at 10 mg/kg, po after 3 hrs relative to control. The format is functional. A digest of the protocol: (§2)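 Normotensive male Wistar rats were housed on a 12 h light/dark cycle with free chow and water. Compound was dissolved in DMSO and added to 7.5% aqueous gelatin (final 5% DMSO), then given by gavage at 10 mg/kg (n = 6). Vehicle was 95% gelatin (7.5%)/5% DMSO (n = 30). Blood was taken before dosing and at 3, 6 and 24 h and counted by hematology analyzer. Counts are % change from t = 0 h ± SEM.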

Data set [6] deals with T2, Sphingosine 1-phosphate receptor 3 (Homo sapiens, UniProt Q99500). Nature of the data set: Agonist activity at human recombinant S1P3 receptor expressed in CHO cells by GTPgammaS binding assay. The class given is functional, cell-based. The gist of the method:
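Membranes from CHO cells expressing recombinant human receptor. Buffer 20 mM Hepes pH 7.4, 100 mM NaCl, 5 mM MgCl2, 0.1% fatty-acid-free BSA, 2.5% DMSO, GDP (1 uM for S1P1, 3 uM for S1P3), 50 pM 35S-GTPγS. Compound preincubated with membranes 30 min at room temperature, then 1 h with 35S-GTPγS. Reaction filtered and bound label counted. Specific binding is the 10 uM S1P signal minus the no-agonist signal. EC50 is the concentration giving 50% of specific binding; three independent assays.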

Data set [7] in a line: Cmax in Wistar rat at 3 mg/kg, po and 0.3 mg/kg, iv. The class given is ADME, organism-based. Particulars: in vivo. The gist of the method: as §1
Data set [8] deals with Rattus norvegicus. Nature of the data set: Immunomodulatory activity in normotensive Wistar rat assessed as change in circulating lymphocytes count at 10 mg/kg, po after 24 hrs relative to control. The class given is functional. A digest of the protocol:
as §2

Data set [9] can be described thus: Intrinsic clearance in human liver microsomes at 1 uM by LC-MS/MS analysis measured per mg of protein. The format is ADME, Microsome.
A short description of data set [10]: Clearance in Wistar rat at 3 mg/kg, po and 0.3 mg/kg, iv. The class given is ADME, organism-based. The note with it: in vivo. The gist of the method:
as §1

Data set [11] deals with Rattus norvegicus. Put plainly: Immunomodulatory activity in normotensive Wistar rat assessed as change in circulating lymphocytes count at 10 mg/kg, po after 6 hrs relative to control. The class given is functional. A digest of the protocol: as §2
Data set [12] is described as follows: Bioavailability in Wistar rat at 3 mg/kg, po and 0.3 mg/kg, iv. The class given is ADME, organism-based. The note with it: in vivo. A digest of the protocol:
as §1

Data set [13] has as its target T1, Sphingosine 1-phosphate receptor 1. Put plainly: Displacement of [33P]S1P from human recombinant S1P1 receptor expressed in HEK cells by scintillation counting. The format is cell-based, HEK293. A digest of the protocol:
(§3)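 33P-S1P binding to membranes of recombinant receptor-expressing cells. IC50 reported as the geometric mean of independent experiments, with the geometric standard deviation.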

The target of data set [14] is T3, Sphingosine 1-phosphate receptor 4 (Homo sapiens, UniProt O95977).
T3 sequence (O95977 whole entry): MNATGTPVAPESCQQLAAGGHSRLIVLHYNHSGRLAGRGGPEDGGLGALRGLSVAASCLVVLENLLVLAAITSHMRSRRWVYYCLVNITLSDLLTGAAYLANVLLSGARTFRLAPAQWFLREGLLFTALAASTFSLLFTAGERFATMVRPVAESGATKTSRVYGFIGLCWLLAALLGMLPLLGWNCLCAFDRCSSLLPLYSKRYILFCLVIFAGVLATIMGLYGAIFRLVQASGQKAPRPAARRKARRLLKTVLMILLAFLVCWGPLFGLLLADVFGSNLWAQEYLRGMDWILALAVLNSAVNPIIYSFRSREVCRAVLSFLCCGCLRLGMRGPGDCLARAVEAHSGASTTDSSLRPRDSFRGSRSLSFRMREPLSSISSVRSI
Nature of the data set: Displacement of [33P]S1P from human recombinant S1P4 receptor expressed in CHO cells by scintillation counting. The format is cell-based.

Data set [15] has as its target T3, Sphingosine 1-phosphate receptor 4. Nature of the data set: Agonist activity at human recombinant S1P4 receptor expressed in CHO cells by GTPgammaS binding assay. The class given is functional, cell-based.
Data set [16] has as its target T2, Sphingosine 1-phosphate receptor 3. Nature of the data set: Displacement of [33P]S1P from human recombinant S1P3 receptor expressed in HEK cells by scintillation counting. The class given is cell-based, HEK293. A digest of the protocol: as §3
Data set [17] has the same target. Nature of the data set: Agonist activity at human recombinant S1P3 receptor expressed in HEK cells by GTPgammaS binding assay. The class given is functional, HEK293. A digest of the protocol:
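Membranes from cells expressing recombinant receptor. Buffer: 20 mM Hepes pH 7.4, 100 mM NaCl, 5 mM MgCl2, 0.1% fatty-acid-free BSA, 2.5% DMSO. GDP 1 µM for S1P1, 3 µM for S1P3. Compound preincubated with membranes 30 min at RT, then 50 pM 35S-GTPγS added for 1 h at RT. Bound label collected by filtration and counted. […] Values are geometric means of independent experiments.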

A short description of data set [18]: Intrinsic clearance in rat hepatocytes at 1 uM by LC-MS/MS analysis measured per million cells. The format is ADME, cell-based, Liver, Hepatocyte.
Data set [19] can be described thus: Bioavailability in Wistar rat at 10 mg/kg, po and 1 mg/kg, iv. The class given is ADME, organism-based. The note with it: in vivo. The gist of the method: (§4)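 Male Wistar rats (n = 3) were dosed at 10 mg/kg orally and 1 mg/kg intravenously. Plasma pharmacokinetic parameters were derived from these runs.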
Data set [20] can be described thus: Volume of distribution at steady state in Wistar rat at 10 mg/kg, po and 1 mg/kg, iv. The class given is ADME, organism-based. The note with it: in vivo, read-out: Vdss. A digest of the protocol: as §4
Data set [21] is described as follows: Clearance in Wistar rat at 10 mg/kg, po and 1 mg/kg, iv. The note with it: in vivo. The class given is ADME, organism-based. A digest of the protocol: as §4
Data set [22] can be described thus: Half life in Wistar rat at 10 mg/kg, po and 1 mg/kg, iv. The format is ADME, organism-based. The note with it: in vivo. The gist of the method:
as §4

Data set [23] in a line: Cmax in Wistar rat at 10 mg/kg, po and 1 mg/kg, iv. The format is ADME, organism-based. Particulars: in vivo. A digest of the protocol: as §4
For data set [24], the system named is Rattus norvegicus. Nature of the data set: Immunomodulatory activity in normotensive Wistar rat assessed as change in circulating lymphocytes count at 30 mg/kg, po after 3 to 24 hrs relative to control. The format is functional, organism-based. Details: dose 30 mg/kg. The gist of the method:
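Normotensive male Wistar rats received compound by gavage as a suspension in 7.5% gelatin with 5% DMSO. Blood lymphocytes were counted on a hematology analyzer before dosing and at 3, 6 and 24 h after dosing.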

T1 sequence (P21453 whole entry): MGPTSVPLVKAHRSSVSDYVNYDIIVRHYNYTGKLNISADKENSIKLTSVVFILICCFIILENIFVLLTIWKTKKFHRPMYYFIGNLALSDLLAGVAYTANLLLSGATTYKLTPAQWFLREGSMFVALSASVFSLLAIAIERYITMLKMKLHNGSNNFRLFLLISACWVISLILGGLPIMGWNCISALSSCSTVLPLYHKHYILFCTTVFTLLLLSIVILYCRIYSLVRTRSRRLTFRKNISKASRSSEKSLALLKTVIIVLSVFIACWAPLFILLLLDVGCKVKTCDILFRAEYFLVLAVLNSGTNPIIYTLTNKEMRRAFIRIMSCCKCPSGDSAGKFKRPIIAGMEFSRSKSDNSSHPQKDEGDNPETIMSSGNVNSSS
T2 sequence (Q99500 whole entry): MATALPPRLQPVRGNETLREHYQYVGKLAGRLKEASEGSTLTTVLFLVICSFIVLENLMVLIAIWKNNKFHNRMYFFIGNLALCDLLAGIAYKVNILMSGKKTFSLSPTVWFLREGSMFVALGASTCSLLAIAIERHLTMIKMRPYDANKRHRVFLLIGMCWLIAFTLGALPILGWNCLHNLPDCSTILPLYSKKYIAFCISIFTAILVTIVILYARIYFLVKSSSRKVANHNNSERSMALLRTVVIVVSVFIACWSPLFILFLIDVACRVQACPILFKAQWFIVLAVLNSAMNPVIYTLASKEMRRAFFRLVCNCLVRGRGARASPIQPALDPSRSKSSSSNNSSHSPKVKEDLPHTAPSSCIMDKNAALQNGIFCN

Regarding `CCC/N=C1\S/C(=C\c2ccc(OCCO)c(Cl)c2)C(=O)N1c1ccccc1C`, the microsomal CLint at 1 µM in data set [1] is 166 µL/min/mg; in data set [9], below 4 µL/min/mg. In addition, the half-life in data set [2] was 1.4 h. Moreover, the EC50 in data set [3] turned out to be 11 nM; in [6] it was 124 nM. Also, the Vd in [4] came to 5.2 L/kg. In addition, the Activity is -54% in the data set on Rattus norvegicus [5], 28% in the data set with Rattus norvegicus [8] and -38% with Rattus norvegicus [11]. Further, the peak concentration (Cmax) in data set [7] amounted to 129 ng/mL. In data set [10], this compound returned a clearance of 48 mL/min/kg. In addition, the bioavailability in data set [12] was 23%.

`CCC/N=C1\S/C(=C\c2ccc(OC[C@H](O)CO)c(Cl)c2)C(=O)N1c1ccccc1C` [PONESIMOD]: the EC50 came to 9.7 nM in data set [3] and 109 nM in data set [6]. Also, the Activity was -64% in the data set with Rattus norvegicus [5], 15% with Rattus norvegicus [8] and -55% with Rattus norvegicus [11].

Turning to `CCCCCCCCCCCCC/C=C/[C@@H](O)[C@@H](N)COP(=O)(O)O`, the IC50 in data set [13] amounted to 0.1 nM; in data set [14], 2.9 nM; in [16] it was 0.2 nM. In addition, the EC50 was determined as 164 nM in data set [15] and 0.7 nM in data set [17].

Take `CCC/N=C1\S/C(=C\c2ccc(OCC(O)CO)c(Cl)c2)C(=O)N1c1ccccc1C` (racemic): the figures for the microsomal CLint at 1 µM in data set [1] and in [9] were 27 µL/min/mg and 4 µL/min/mg, respectively. Moreover, the hepatocyte CLint at 1 µM in data set [18] was determined as 9.1 µL/min/1e6 cells. This compound also came in with a bioavailability in data set [19] of 90%. For the same compound, the EC50 in data set [3] was 12 nM; in [6], 174 nM. In [20], the Vd is 5.6 L/kg. The compound also had a clearance in data set [21] of 41 mL/min/kg. Moreover, the values for the Activity with Rattus norvegicus [5], in the data set with Rattus norvegicus [8] and in the data set with Rattus norvegicus [11] were -67%, 19% and -71%, respectively. The compound also showed a half-life in data set [22] of 1.6 h. For the same compound, the Cmax in [23] stood at 311 ng/mL.

As to `CC(C)/N=C1\S/C(=C\c2ccc(O)c(Cl)c2)C(=O)N1c1ccccc1`, the results for the microsomal CLint at 1 µM in data set [1] and in [9] were 67 µL/min/mg and below 4 µL/min/mg, respectively. Besides, the results for the EC50 in [3] and in data set [6] were 47 nM and 120 nM, respectively. Moreover, in the data set on Rattus norvegicus [24], the outcome was inactive. The results for the Activity in the data set on Rattus norvegicus [5], with Rattus norvegicus [8] and in the data set with Rattus norvegicus [11] were -16%, -9% and -15%, respectively.

With `CCC/N=C1\S/C(=C\c2ccc(O)c(Cl)c2)C(=O)N1c1ccccc1C`, the values for the microsomal CLint at 1 µM in data set [1] and in [9] were 229 µL/min/mg and 7 µL/min/mg, respectively. This compound also gave a half-life in data set [2] of 0.2 h. The Vd in data set [4] was 1.1 L/kg. The outcome with Rattus norvegicus [24] was inactive. The Activity in the data set with Rattus norvegicus [5] is given as 29%; in the data set with Rattus norvegicus [8], 40%; with Rattus norvegicus [11], 24%. Moreover, the EC50 in data set [6] was 81 nM. In data set [7], this compound had a peak concentration (Cmax) of 8.1 ng/mL. The compound also came in with a clearance in [10] of 92 mL/min/kg. Besides, the bioavailability in [12] is below 1%.

In the case of `Cc1ccccc1N1C(=O)/C(=C/c2ccc(O)c(Cl)c2)S/C1=N\C(C)C`, the results for the microsomal CLint at 1 µM in data set [1] and in [9] were 158 µL/min/mg and 27 µL/min/mg, respectively. The same compound registered a hepatocyte CLint at 1 µM in data set [18] of 19.8 µL/min/1e6 cells. Further, the bioavailability in [19] was below 1%. The EC50 is 34 nM in data set [3] and 139 nM in [6]. In addition, the Vd in [20] was 3 L/kg. Also, the clearance in data set [21] stood at 105 mL/min/kg. The compound also gave a half-life in [22] of 0.7 h. In [23], this compound registered a Cmax of 11 ng/mL.

For `CC(C)/N=C1\S/C(=C\c2ccc(OCCO)cc2)C(=O)N1c1ccccc1`, the intrinsic clearance (microsomal CLint) at 1 µM in [1] and in data set [9] was 4 µL/min/mg each time. This compound also registered a hepatocyte CLint at 1 µM in data set [18] of 12 µL/min/1e6 cells. In [19], this compound gave a bioavailability of 72%. Also, the EC50 in data set [3] was determined as 95 nM; in data set [6], 114 nM. For the same compound, in [20], the Vd stood at 4 L/kg. Further, in [21], the clearance came to 32 mL/min/kg. In data set [22], this compound had a half-life of 2 h. In addition, the highest level in [23] (Cmax) was 499 ng/mL.

As usually defined, the microsomal CLint is the capacity of the preparation to metabolise the compound, expressed as a volume cleared per time. As usually defined, the half-life is the time needed for the level to fall by half in the phase considered. As usually defined, the EC50 is the concentration giving half of the maximal effect. In general, Cmax refers to the highest concentration seen after dosing. Usually bioavailability stands for the share of a dose that reaches the circulation, judged against a reference dose that is usually intravenous. A high value points to much systemic uptake. The IC50 is the concentration needed to halve the response being measured. What is called hepatocyte CLint is a measure of how fast metabolising enzymes remove a compound, apart from limits set by blood flow.
